Assay results as given in ChEMBL document CHEMBL4052819 (2017).

Experiments:
Assay type in all cases: functional
Staphylococcus aureus = test: Antibiofilm activity against methicillin-resistant Staphylococcus aureus LAC established catheter-associated biofilm model at 20 times MIC after 72 hrs relative to control
Escherichia coli [1] = test: Antibacterial activity against polymyxin-resistant Escherichia coli UAMS-ECPR1 after 18 to 20 hrs by broth microdilution method
Outline: (§1)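 Broth microdilution in tryptic soy broth: 2-fold dilutions mixed 1:1 with ~1.5 × 10^5 CFU/mL bacterial suspension in TSB, final 0.5–32 μg/mL, 37 °C for 18–20 h. MIC = lowest concentration with no visible growth. At least three independent experiments, one replicate each.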

Klebsiella pneumoniae [2] = test: Antibacterial activity against polymyxin-resistant Klebsiella pneumoniae UAMS-KPPR1 after 18 to 20 hrs by broth microdilution method
Escherichia coli [3] = test: Antibacterial activity against polymyxin-resistant Escherichia coli UAMS-ECPR2 after 18 to 20 hrs by broth microdilution method; outline: as §1
Escherichia coli [4] = test: Antibacterial activity against polymyxin-resistant Escherichia coli AR 0494 expressing mcr1 after 18 to 20 hrs by broth microdilution method; outline: as §1
Klebsiella pneumoniae [5] = test: Antibacterial activity against polymyxin-resistant Klebsiella pneumoniae UAMS-KPPR3 after 18 to 20 hrs by broth microdilution method

Compound | Activity (Staphylococcus aureus) [%] | MIC (Escherichia coli [1]) [µg/mL] | MIC (Klebsiella pneumoniae [2]) [µg/mL] | MIC (Escherichia coli [3]) [µg/mL] | MIC (Escherichia coli [4]) [µg/mL] | MIC (Klebsiella pneumoniae [5]) [µg/mL]
CCCCCCCCCC(=O)N[C@@H](Cc1c[nH]c2ccccc12)C(=O)N[C@@H](CC(N)=O)C(=O)N[C@@H](CC(=O)O)C(=O)N[C@@H]1C(=O)NCC(=O)N[C@@H](CCCN)C(=O)N[C@@H](CC(=O)O)C(=O)N[C@H](C)C(=O)N[C@@H](CC(=O)O)C(=O)NCC(=O)N[C@H](CO)C(=O)N[C@@H]([C@H](C)CC(=O)O)C(=O)N[C@@H](CC(=O)c2ccccc2N)C(=O)O[C@@H]1C [DAPTOMYCIN] | 17 | – | – | – | – | –
POLYMYXIN B | – | 32 | > 32 | 32 | 2 to 8 | > 32
